We go through 19 molecules from ChEMBL document CHEMBL3352196, “Synthesis, structural characterization and effect on human granulocyte intracellular cAMP levels of abscisic acid analogs” (Bioorg Med Chem, 2015).

For assay [1], the species on record is Homo sapiens. Briefly: Increase in intracellular cAMP level in human granulocytes at 1 to 50 uM incubated for 1 min at 25 degC. It counts as functional, cell-based. An outline of the steps:
(§1)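 Human granulocytes were rested overnight after purification, pelleted at 200×g for 5 min, and resuspended at 1.5 × 10⁷/ml in HBSS with Ca and Mg. Cells were preincubated 5 min at 25 °C with the PDE inhibitor Ro-20-1724, then given analog alone for 1 min at 25 °C. Perchloric acid at 4 °C stopped the reaction, and supernatant was neutralized to pH 7.5 with K2CO3. cAMP was read by [³H]-cAMP competitive radioimmunoassay and reported relative to untreated cells.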

The species entered for assay [2] is Homo sapiens. Briefly: Inhibition of 1 uM ABA-induced Increase in intracellular cAMP level in human granulocytes at 50 uM incubated for 1 min at 25 degC. It counts as functional, cell-based. A digest of the protocol:
(§2)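 Cells were rested overnight, then resuspended at 1.5 × 10⁷/ml in HBSS containing Ca and Mg. After a 5 min preincubation at 25 °C with Ro-20-1724 (PDE inhibitor), aliquots received ABA with or without analog for 1 min at 25 °C; untreated cells were the control. Cold perchloric acid ended the reaction; lysate was spun, neutralized with K2CO3 to pH 7.5, and cleared of KClO4. cAMP was measured by [³H]-cAMP radioimmunoassay and given as increase over control.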

Assay [3] addresses T1, LanC-like protein 2 (Homo sapiens, UniProt Q9NS86).
T1 sequence (Q9NS86 whole entry): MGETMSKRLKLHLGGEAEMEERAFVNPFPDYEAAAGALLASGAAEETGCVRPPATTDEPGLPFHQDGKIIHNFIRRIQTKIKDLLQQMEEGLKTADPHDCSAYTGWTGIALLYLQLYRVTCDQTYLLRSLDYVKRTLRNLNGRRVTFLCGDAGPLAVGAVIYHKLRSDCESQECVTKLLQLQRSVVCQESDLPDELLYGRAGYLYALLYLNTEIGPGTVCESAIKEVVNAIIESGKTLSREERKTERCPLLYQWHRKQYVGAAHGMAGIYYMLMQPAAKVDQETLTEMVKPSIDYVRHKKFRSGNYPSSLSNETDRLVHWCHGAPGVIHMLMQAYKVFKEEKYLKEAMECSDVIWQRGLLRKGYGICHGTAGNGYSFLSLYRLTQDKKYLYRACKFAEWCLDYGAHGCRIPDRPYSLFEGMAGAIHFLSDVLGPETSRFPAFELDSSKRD
Briefly: Inhibition of ABA binding to LANCL2 (unknown origin).

Assay [4] is described as follows: Inhibition of 1 uM ABA-induced Increase in intracellular cAMP level in human granulocytes incubated for 1 min at 25 degC. It counts as functional, cell-based. An outline of the steps: as §2
The species named for assay [5] is Homo sapiens. The experiment in a line: Increase in intracellular cAMP level in human granulocytes at 50 uM incubated for 1 min at 25 degC. It counts as functional, cell-based. An outline of the steps: as §1
The species named for assay [6] is Homo sapiens. Briefly: Increase in intracellular cAMP level in human granulocytes at 1 to 10 uM incubated for 1 min at 25 degC. It counts as functional, cell-based. A digest of the protocol:
as §1

Assay [7] is filed under the species Homo sapiens. Briefly: (§3) Increase in intracellular cAMP level in human granulocytes at 1 uM incubated for 1 min at 25 degC. Format: functional. A digest of the protocol: as §1
Assay [8] is filed under the species Homo sapiens. Briefly: Potentiation of 1 uM ABA-induced Increase in intracellular cAMP level in human granulocytes at 50 uM incubated for 1 min at 25 degC. Format: functional, cell-based. A digest of the protocol:
as §2

Assay [9] is filed under the species Homo sapiens. Briefly: Inhibition of 1 uM ABA-induced Increase in intracellular cAMP level in human granulocytes at 1 to 10 uM incubated for 1 min at 25 degC. Format: functional, cell-based. An outline of the steps:
as §2

Assay [10] in a line: as §3. Format: functional. An outline of the steps: as §1

pIC50: −log10 of the molar value. Active and inactive are the calls of the source. The calls are words filed in the database; no cut-off is given here.

Consider `COC(=O)/C=C(C)\C=C\c1c(C)cc(OC(C)=O)c(C)c1C`, for which, in assay [1], the result was inactive. Also, in assay [2], the inhibition result is “inactive”.
As to `CC(=C/C(=O)O)/C=C/C1(O)C(C)(C)CC(=O)C2OC21C` (racemic), the pIC50 in [3] was 8.18; in [4], 9.15. Also, the inhibition entry in assay [2] was “Active”.
As for `CC(=O)/C=C/C12OC1(C)CCCC2(C)C` (racemic), in [5], the outcome was Active. For the same molecule, the inhibition entry in [2] was “inactive”. The result in assay [6] was inactive.
Turning to `CC(=O)OC1C=C(C)C(O)(/C=C/C(C)=C\C(=O)O)C(C)(C)C1` (racemic), the result in assay [1] was Active.
As for `CC1=CC(=O)CC(C)(C)C1(O)/C=C/C(C)=C\C(=O)Nc1ccc(N)cc1` (racemic), in [1], the outcome was inactive. Moreover, the inhibition result in assay [2] is “inactive”.
For `CC1=CC(=O)CC(C)(C)C1(O)/C=C/C(C)=C\C(=O)Nc1ccccc1` (racemic), the result in assay [1] and in [7] was Active.
For the molecule `CC1=CC(=O)CC(C)(C)C1(O)/C=C/C(C)=C\C(=O)OC(C)(C)C` (racemic), the outcome in assay [1] was Active. Also, the result in assay [8] was inactive.
On to `CC1=CC(=O)CC(C)(C)C1(O)/C=C/C(C)=C\C(=O)OCC(=O)OC(C)(C)C` (racemic), for which the result in assay [6] and in assay [7] was Active.
Turning to `CC1=CC(=O)CC(C)(C)C1(O)/C=C/C(C)=C\C(=O)OCC(=O)OCC(=O)O` (racemic), the inhibition result in [9] is “inactive”. In addition, the outcome in assay [5] was inactive. The inhibition entry in assay [2] was “Active”.
On to `CC1=CC(=O)CC(C)(C)C1(O)/C=C/C(C)=C\CO` (racemic), for which the result in [1] was Active.
Still for that read-out and setting: as for `CC1=CC(=O)O/C1=C\C1(O)C(C)=CC(=O)CC1(C)C` (racemic), the entry is “Active”.
The same measure, in the same setting: as for `CC1=CC(O)CC(C)(C)C1(O)/C=C/C(C)=C\C(=O)O` (racemic), the entry is “Active”.
Consider `CC1=CC(O)CC(C)(C)C1(O)/C=C/C(C)=C\C(=O)OCC(=O)OC(C)(C)C` (racemic), for which the result in assay [1] was inactive. Further, in assay [2], the inhibition entry was “inactive”.
Take `CC1=CC(O)CC(C)(C)C1(O)/C=C/C(C)=C\CO` (racemic): the result in assay [1] was Active.
Consider `CCN(CC)C(=O)/C=C(C)\C=C\C1(O)C(C)=CC(=O)CC1(C)C` (racemic), for which the outcome in assay [1] was Active.
Consider `COC(=O)/C=C(C)\C=C\C1(O)C(C)=CC(=O)CC1(C)C` (racemic), for which the result in [1] and in [8] was Active.
For `COC(=O)/C=C(C)\C=C\C1(O)C(C)=CC(O)CC1(C)C` (racemic), the outcome in assay [1] was inactive. Further, in assay [2], the inhibition result is “inactive”.
With `COc1ccc(NC(=O)/C=C(C)\C=C\C2(O)C(C)=CC(=O)CC2(C)C)cc1` (racemic), the result in assay [1] and in [7] was Active.
`CC1=CC(=O)CC(C)(C)[C@@]1(O)/C=C/C(C)=C\C(=O)O` (racemic) [(+)-ABSCISIC ACID] returned an Activity in assay [10] of 35%.
